Values after ≈ are worked out from the molar mass of the structure shown. Active and inactive are the calls of the source. No cut-off for these calls is given here.
Tests used:
Human respirovirus 3 = experiment: Antiviral activity against parainfluenza virus 3 infected in African green monkey Vero cells assessed as inhibition of virus-induced cytopathicity; format: functional, organism-based
Summary of the method: (§1)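 Confluent monolayers (HEL, Vero, HeLa or CrFK, as applicable) were inoculated with 100 CCID50 of virus, with 1 CCID50 being the dose that infects 50% of cultures. Infection ran in the presence of varying compound concentrations. Inhibition of virus-induced cytopathicity was scored against infected cultures left untreated.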

[1] = Selectivity index, ratio of CC50 for cat CRFK cells to IC50 for chloroquine-resistant asexual erythrocytic stage of Plasmodium falciparum Dd2; format: functional
Summary of the method: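 Ratio of CRFK CC50 (μM) to Dd2 IC50 […]. CC50 is the 50% cytotoxic concentration in feline kidney CRFK cells, measured as cell viability by colorimetric formazan-based MTS assay. Dd2 IC50 is from the parasite LDH growth-inhibition assay.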

[2] = Solubility of the compound in octanol at pH 7.4 by HPLC analysis; format: physicochemical
[3] = tested on: Mammalian orthoreovirus 1; experiment: Antiviral activity against Reovirus 1 infected in African green monkey Vero cells assessed as inhibition of virus-induced cytopathicity; format: functional, organism-based; summary of the method: as §1
Vaccinia virus = experiment: Antiviral activity against Vaccinia virus infected in HEL cells assessed as inhibition of virus-induced cytopathicity; format: functional, organism-based; details: Orthopoxvirus vaccinia
Summary of the method: (§2)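 Confluent monolayers in 96-well plates were inoculated with 100 CCID50 of virus in the presence of varying concentrations of compound. Read-out was inhibition of virus-induced cytopathicity, compared with untreated infected cultures. Cytotoxicity was judged microscopically or by MTT viability staining.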

Coxsackievirus B4 [4] = experiment: Antiviral activity against Coxsackievirus B4 infected in human HeLa cells assessed as inhibition of virus-induced cytopathicity; format: functional, organism-based; summary of the method: as §1
Coxsackievirus B4 [5] = experiment: Antiviral activity against Coxsackievirus B4 infected in African green monkey Vero cells assessed as inhibition of virus-induced cytopathicity; format: functional, organism-based; summary of the method: as §1
[6] = Cytotoxicity against human HeLa cells assessed as alteration of cell morphology by microscopic analysis; format: cell-based; details: read-out: MIC
Summary of the method: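 Cells (Vero, HEL, MDCK or HeLa) were exposed to a range of sample concentrations. The value reported is the concentration required to cause a microscopically detectable alteration of normal cell morphology.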

Sindbis virus = experiment: Antiviral activity against Sindbis virus infected in African green monkey Vero cells assessed as inhibition of virus-induced cytopathicity; format: functional, organism-based
Human alphaherpesvirus 1 [7] = experiment: Antiviral activity against thymidine kinase-negative acyclovir-resistant HSV-1 KOS infected in HEL cells assessed as inhibition of virus-induced cytopathicity; format: functional, organism-based; summary of the method: as §2
Human betaherpesvirus 5 [8] = experiment: Antiviral activity against Cytomegalovirus Davis infected in HEL cells assessed as inhibition of virus-induced cytopathicity; format: functional, organism-based
Influenza A virus = experiment: Antiviral activity against influenza A virus H1N1 infected in MDCK cells assessed as inhibition of virus-induced cytopathicity; format: functional, organism-based; summary of the method: as §2
Human alphaherpesvirus 3 = experiment: Antiviral activity against Varicella-zoster virus infected in HEL cells assessed as inhibition of virus-induced cytopathicity; format: functional, organism-based
[9] = tested on: Respiratory syncytial virus; experiment: Antiviral activity against Respiratory syncytial virus infected in human HeLa cells assessed as inhibition of virus-induced cytopathicity; format: functional, organism-based; summary of the method: as §1
Feline coronavirus = experiment: Antiviral activity against Feline coronavirus infected in cat CRFK cells assessed as inhibition of virus-induced cytopathicity; format: functional, organism-based; summary of the method: as §1
[10] = Aqueous solubility of the compound in PBS buffer at pH 7.4 after 24 hrs by HPLC analysis; format: physicochemical; details: pH 7.4, 24 h
Human betaherpesvirus 5 [11] = experiment: Antiviral activity against Cytomegalovirus AD169 infected in HEL cells assessed as inhibition of virus-induced cytopathicity; format: functional, organism-based
[12] = tested on: Vesicular stomatitis virus; experiment: Antiviral activity against Vesicular stomatitis virus infected in human HeLa cells assessed as inhibition of virus-induced cytopathicity; format: functional, organism-based; summary of the method: as §2
[13] = tested on: Vesicular stomatitis virus; experiment: Antiviral activity against Vesicular stomatitis virus infected in HEL cells assessed as inhibition of virus-induced cytopathicity; format: functional, organism-based; summary of the method: as §2
Punta Toro virus = experiment: Antiviral activity against Punta Toro virus infected in African green monkey Vero cells assessed as inhibition of virus-induced cytopathicity; format: functional, organism-based; summary of the method: as §1
Plasmodium falciparum [14] = experiment: Antiplasmodial activity against chloroquine-resistant asexual erythrocytic stage of Plasmodium falciparum Dd2 assessed as parasite growth inhibition by lactate dehydrogenase assay; format: functional, organism-based
Summary of the method: (§3)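 Parasite lactate dehydrogenase assay (modified Makler method). Samples held as 20 mg/mL stocks in DMSO, diluted on test day. Full dose-response: starting at 10 μg/mL, 2-fold serial dilution in complete medium over 10 concentrations down to 0.02 μg/mL. Chloroquine, artesunate and MMV390048 served as references. IC50 from nonlinear dose-response curve fitting; mean of three independent experiments.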

Human alphaherpesvirus 2 = experiment: Antiviral activity against HSV-2 G infected in HEL cells assessed as inhibition of virus-induced cytopathicity; format: functional, organism-based; details: strain G; summary of the method: as §1
Plasmodium falciparum [15] = experiment: Antiplasmodial activity against chloroquine-sensitive asexual erythrocytic stage of Plasmodium falciparum D10 assessed as parasite growth inhibition by lactate dehydrogenase assay; format: functional, organism-based; summary of the method: as §3
[16] = n-octanol-PBS buffer distribution coefficient, log D of the compound at pH 7.4 after 24 hrs by HPLC analysis; format: physicochemical
Felid alphaherpesvirus 1 = experiment: Antiviral activity against Feline herpesvirus infected in cat CRFK cells assessed as inhibition of virus-induced cytopathicity; format: functional, organism-based; summary of the method: as §1
[17] = Cytotoxicity against cat CRFK cells assessed as cell viability by MTS assay; format: cell-based, Felis catus
Summary of the method: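 CRFK cells were exposed to varying sample concentrations. Cell viability was measured with the colorimetric formazan-based MTS assay, and the 50% cytotoxic concentration (CC50) was derived from it.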

Influenza A virus H3N2 = experiment: Antiviral activity against Influenza A virus H3N2 infected in MDCK cells assessed as inhibition of virus-induced cytopathicity; format: functional, organism-based; summary of the method: as §2
Human alphaherpesvirus 1 [18] = experiment: Antiviral activity against HSV-1 KOS infected in HEL cells assessed as inhibition of virus-induced cytopathicity; format: functional, organism-based; summary of the method: as §1

| SMILES | inhibition (Human respirovirus 3) | solubility [2] | inhibition [3] | inhibition (Vaccinia virus) | inhibition (Coxsackievirus B4 [4]) | inhibition (Coxsackievirus B4 [5]) | MCC [6] | inhibition (Sindbis virus) | inhibition (Human alphaherpesvirus 1 [7]) | inhibition (Human betaherpesvirus 5 [8]) | inhibition (Influenza A virus) | inhibition (Human alphaherpesvirus 3) | inhibition [9] | inhibition (Feline coronavirus) | solubility [10] | inhibition (Human betaherpesvirus 5 [11]) | inhibition [12] | inhibition [13] | inhibition (Punta Toro virus) | inhibition (Human alphaherpesvirus 2) | further results |
| --- | --- | --- | --- | --- | --- | --- | --- | --- | --- | --- | --- | --- | --- | --- | --- | --- | --- | --- | --- | --- | --- |
| Clc1ccc2c(NCCNc3nccc(Cl)n3)ccnc2c1 | inactive | 2.85 µM (≈ 0.952 µg/mL) | inactive | inactive | inactive | inactive | > 100 µM | inactive | inactive | inactive | inactive | inactive | inactive | inactive | 0.9 µM (≈ 0.301 µg/mL) | inactive | inactive | inactive | inactive | inactive | Ratio CC50/IC50 [1]: >12.53; IC50 (Plasmodium falciparum [14]): 7.68 µM; IC50 (Plasmodium falciparum [15]): 2.51 µM; logD at 24 h [16]: 0.501; inhibition (Felid alphaherpesvirus 1): inactive; CC50 [17]: > 100 µM; inhibition (Influenza A virus H3N2): inactive; inhibition (Human alphaherpesvirus 1 [18]): inactive |
| Clc1ccc2c(NCCCCNc3nccc(Cl)n3)ccnc2c1 | inactive | 3.86 µM (≈ 1.4 µg/mL) | inactive | inactive | inactive | inactive | 100 µM | inactive | inactive | inactive | inactive | inactive | inactive | inactive | 0.7 µM (≈ 0.254 µg/mL) | inactive | inactive | inactive | inactive | inactive | Ratio CC50/IC50 [1]: >518; IC50 (Plasmodium falciparum [14]): 0.193 µM; IC50 (Plasmodium falciparum [15]): 0.179 µM; logD at 24 h [16]: 0.742; inhibition (Felid alphaherpesvirus 1): inactive; CC50 [17]: > 100 µM; inhibition (Influenza A virus H3N2): inactive; inhibition (Human alphaherpesvirus 1 [18]): inactive |
| Clc1ccc2c(NCCCNc3nccc(N4CCOCC4)n3)ccnc2c1 | inactive | 0.95 µM (≈ 0.379 µg/mL) | inactive | inactive | inactive | inactive | > 100 µM | inactive | inactive | inactive | inactive | inactive | inactive | inactive | 0.53 µM (≈ 0.211 µg/mL) | inactive | inactive | inactive | inactive | inactive | Ratio CC50/IC50 [1]: >632; IC50 (Plasmodium falciparum [14]): 0.158 µM; IC50 (Plasmodium falciparum [15]): 0.055 µM; logD at 24 h [16]: 0.257; inhibition (Felid alphaherpesvirus 1): inactive; CC50 [17]: > 100 µM; inhibition (Influenza A virus H3N2): inactive; inhibition (Human alphaherpesvirus 1 [18]): inactive |
| Clc1ccc2c(NCCCNc3nccc(Cl)n3)ccnc2c1 | inactive | 1.81 µM (≈ 0.63 µg/mL) | inactive | inactive | inactive | inactive | > 100 µM | inactive | inactive | inactive | inactive | inactive | inactive | inactive | 0.4 µM (≈ 0.139 µg/mL) | inactive | inactive | inactive | inactive | inactive | Ratio CC50/IC50 [1]: >209; IC50 (Plasmodium falciparum [14]): 0.478 µM; IC50 (Plasmodium falciparum [15]): 0.244 µM; logD at 24 h [16]: 0.657; inhibition (Felid alphaherpesvirus 1): inactive; CC50 [17]: > 100 µM; inhibition (Influenza A virus H3N2): inactive; inhibition (Human alphaherpesvirus 1 [18]): inactive |
| Clc1ccc2c(NCCCCCCCCCCCCNc3nccc(Cl)n3)ccnc2c1 | inactive | 19.4 µM (≈ 9.2 µg/mL) | inactive | inactive | inactive | inactive | 20 µM | inactive | inactive | inactive | inactive | inactive | inactive | inactive | 0.05 µM (≈ 0.0237 µg/mL) | inactive | inactive | inactive | inactive | inactive | IC50 (Plasmodium falciparum [15]): 4.31 µM; logD at 24 h [16]: 2.59; inhibition (Felid alphaherpesvirus 1): inactive; CC50 [17]: 19 µM; inhibition (Influenza A virus H3N2): inactive; inhibition (Human alphaherpesvirus 1 [18]): inactive |

Source: ChEMBL document CHEMBL3112527, “Quinoline-pyrimidine hybrids: synthesis, antiplasmodial activity, SAR, and mode of action studies” (J Med Chem, 2014)
